Screening data (PubChem BioAssay)
Rows were chosen to be rich in hits. Some 1.6% of all compounds tested hit in one or more screens of this group.
SR-BI uptake up – SR-BI HDL lipid transfer activation; CHO ldlA[mSR-BI] cells, DiI-HDL uptake fluorescence, 3 h; 100 = double the neutral-control signal; activation, % at 12.5 µM; actives 0.096% (n = 320,000); AID 504775;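 active = mean replicate activation of at least 60% and every replicate at or above 60%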;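 also: 0% = median plate neutral-control signal and 100% = twice that signal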
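Material: SR-BI-overexpressing, LDLR-lacking CHO cells; schedule: compound exposure 3 h, 37 °C; reagent: DiI-labelled HDL at 10 µg/mL final; technique: bottom-read fluorescence, 550/595 nm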
TLR4-MyD88 BLA – blocks binding of human TLR4 to MyD88. O00206+Q99836. actives 0.18% (n = 200,000). inhibition, % at 8.4 µM. HeLa CL3-4 TLR4/MyD88 BLA complementation, FRET ratio; in the data active = inhibition above about 25%;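 also: 0% = vehicle and 100% = reference inhibitor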
Target sequence (O00206 whole entry, looked up): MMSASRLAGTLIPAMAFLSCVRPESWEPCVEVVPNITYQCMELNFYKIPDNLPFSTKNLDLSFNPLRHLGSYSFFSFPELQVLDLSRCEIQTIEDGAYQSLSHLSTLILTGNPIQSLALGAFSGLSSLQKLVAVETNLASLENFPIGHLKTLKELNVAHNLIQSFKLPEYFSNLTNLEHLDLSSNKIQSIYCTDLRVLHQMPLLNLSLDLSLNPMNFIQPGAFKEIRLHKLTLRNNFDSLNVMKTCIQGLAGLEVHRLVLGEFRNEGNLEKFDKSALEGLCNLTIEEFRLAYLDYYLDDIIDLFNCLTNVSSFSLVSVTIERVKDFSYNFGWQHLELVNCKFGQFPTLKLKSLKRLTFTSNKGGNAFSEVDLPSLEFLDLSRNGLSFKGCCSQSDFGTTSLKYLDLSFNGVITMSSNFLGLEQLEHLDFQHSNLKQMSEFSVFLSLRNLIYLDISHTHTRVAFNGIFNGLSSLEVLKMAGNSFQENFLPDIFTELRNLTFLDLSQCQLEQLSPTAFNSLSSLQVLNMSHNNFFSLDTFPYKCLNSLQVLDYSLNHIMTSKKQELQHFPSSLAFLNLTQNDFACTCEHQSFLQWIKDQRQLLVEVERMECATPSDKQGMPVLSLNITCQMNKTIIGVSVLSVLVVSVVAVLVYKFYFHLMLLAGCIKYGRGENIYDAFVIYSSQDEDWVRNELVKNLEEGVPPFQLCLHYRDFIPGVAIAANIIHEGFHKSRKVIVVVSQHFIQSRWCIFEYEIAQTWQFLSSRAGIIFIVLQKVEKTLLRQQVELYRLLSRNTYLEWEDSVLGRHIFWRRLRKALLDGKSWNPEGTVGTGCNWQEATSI
Target sequence (Q99836 whole entry, looked up): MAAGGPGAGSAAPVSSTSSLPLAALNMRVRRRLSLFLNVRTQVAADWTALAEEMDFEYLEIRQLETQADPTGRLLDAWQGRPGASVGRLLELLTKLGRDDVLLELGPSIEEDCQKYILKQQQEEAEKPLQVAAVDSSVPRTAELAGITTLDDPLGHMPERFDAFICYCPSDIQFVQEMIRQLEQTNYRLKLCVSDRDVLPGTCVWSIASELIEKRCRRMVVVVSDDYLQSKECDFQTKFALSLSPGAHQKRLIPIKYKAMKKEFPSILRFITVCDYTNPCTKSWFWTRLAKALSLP
NOD2 RIPK2 PPI – inhibitors of human NOD2-RIPK2 interaction. O43353. CHO BLA complementation NOD2-RIPK2, CCF4 ratio. inhibition, % at 4.98 µM. actives 0.38% (n = 360,000); in the data active = inhibition above about 21%;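 also: 0% = vehicle only and 100% = reference blocker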
SR-BI HDL uptake – mouse SR-BI HDL lipid transfer inhibition; Q61009; ldlA[mSR-BI] CHO cells, DiI-HDL uptake fluorescence, 3 h; inhibition, % at 12.5 µM; actives 0.96% (n = 320,000);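 active = mean replicate inhibition of at least 70% and a set share of replicates each scoring 70 or more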;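 also: 0% = median of neutral control wells and 100% = median of positive control wells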
Lipid droplet – modulators of hepatic lipid droplet formation. AML12 mouse hepatocytes, oleate lipid droplets, BODIPY imaging. inhibition, % at 6.5 µM. actives 0.4% (n = 240,000);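 active = lipid droplet intensity inhibited by at least 50%, with more than 500 cells counted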
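Material – mouse AML12 hepatocyte cell line, fixed after treatment · Compound dosing – one dose, 6.5 µM compound · Times – compound with oleate, overnight · Measured by – Image-based BODIPY and DAPI two-channel analysis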
TLR9-MyD88 block – TLR9-MyD88 interaction inhibition; CHO BLA complementation TLR9-MyD88, CCF4 FRET ratio; inhibition, % at 4.98 µM; actives 0.21% (n = 340,000);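 active = inhibition above the mean over all tested compounds plus 3 SD, cut at about 21% in these data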;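 also: 0% = DMSO only wells and 100% = clavulanate BLA inhibitor control wells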
* marks the source's active call; other numbers are inactive results; u = inconclusive; x = no result given.

SMILES	SR-BI uptake up	TLR4-MyD88 BLA	NOD2 RIPK2 PPI	SR-BI HDL uptake	Lipid droplet	TLR9-MyD88 block
CC1=NN(c2nc(-c3ccc(C)cc3)cs2)C(=O)C1N=Nc1ccc(C(N)=O)cc1 (stereo unspecified)	-81.3	-5.0	-11.3	81.3*	15.9	-16.0
S=C(NCc1ccccc1)N1CCN(c2ccccc2)CC1	77.8*	3.9	2.6	-77.8	1.1	-2.0
COc1ccc(OC)c(-c2oc3ccccc3c(=O)c2O)c1	-5.6	-1.7	8.3	13.4	3.0	4.9
Cc1ccc(C(=O)COC(=O)COc2ccccc2[N+](=O)[O-])s1	4.9	x	-13.5	-4.9	x	-10.3
Cc1ccc(NC(=O)Cc2ccc(Cl)cc2)cc1S(=O)(=O)N1CCCCCC1	-59.5	x	1.2	59.5	x	3.0
O=C(c1cnn2c(C(F)F)cc(-c3ccccc3)nc12)N1CCN(Cc2ccc3c(c2)OCO3)CC1	x	x	1.0	78.2*	-11.8	-0.6
COc1ccc(Cl)cc1NC(=O)CN(C)Cc1cccs1	-71.6	x	-4.0	71.6*	23.4	-13.7
CN1CCN(c2ccc([N+](=O)[O-])cc2C(=O)c2ccc(Br)cc2)CC1	-10.4	4.8	-5.3	10.4	x	0.3
NS(=O)(=O)c1ccc(CNC(=O)CNC(=O)c2ccc(Br)o2)cc1	x	x	-11.5	x	-3.2	-10.3
O=C(NNC(=O)[C@@H]1CCCC[C@@H]1C(=O)O)c1cccs1	25.4	8.6	2.2	-25.4	26.1	-11.5
CCCCN(CCCC)C(=O)CSc1nnc(-c2cc(OC)c(OC)c(OC)c2)o1	-6.7	5.4	1.8	6.7	-18.9	-9.3
CCC(=O)Nc1cccc(C2=NN(c3ccccc3)C(c3ccc(OC)cc3)C2)c1 (stereo unspecified)	-70.3	x	-3.7	70.3*	8.4	-17.2
COC(=O)c1cccc(NC(=O)c2ccccc2)c1	-1.3	x	-8.6	1.3	-6.5	4.5
COc1cc(OC)c(/C=N/NC(=O)c2ccc(NC(C)=O)cc2)cc1Br	-70.7	11.1	-4.2	u	-15.9	-16.6
COc1ccc(C(=O)Nc2oc(-c3ccccc3)c(-c3ccccc3)c2C#N)cc1	-82.6	-1.7	-7.6	82.6*	x	11.7
COc1ccc(-c2ccc(=O)n(Cc3cccc([N+](=O)[O-])c3)n2)cc1	x	-14.1	-6.9	x	52.3*	6.8
COC(=O)[C@]12CCCCC=C1N(Cc1ccco1)C(=O)[C@H](CC(=O)N1CCCCC1)C2	x	x	-15.8	x	x	x
CCCNC(=O)NS(=O)(=O)c1ccc(Cl)cc1	0.9	-19.6	-5.2	-0.2	-2.9	-4.9
CN1CCN(S(=O)(=O)NC[C@H]2O[C@@H](n3cnc4c(N)ncnc43)[C@H](O)[C@@H]2O)CC1	26.7	x	-80.4	-26.7	x	-1.5
COc1ccc(C(=O)Nc2ccc(Nc3ccccc3)cc2)cc1Br	-97.7	x	-10.8	97.7*	x	-7.1
Cc1cc2oc(=O)cc(-c3ccccc3)c2c(C)c1-c1ccc(N(C)C)cc1	-77.7	x	4.2	77.7*	x	-4.4
